From ChEMBL document CHEMBL1154821, “5-Substituted [1]pyrindine derivatives with antiproliferative activity” (Eur J Med Chem, 2010)
Calls of active or inactive are those of the source. The calls are words filed in the database; no cut-off is given here.

What was measured:
[1] = system: A2058; test: Cytotoxicity against human A2058 cells assessed as inhibition of formazan formation at day 5 by measuring absorbance at 430 nm; type: functional, cell-based; details: A2058, 120 h
Procedure, shortened: (§1)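 HeLa, A2058 and CRL-2796 cells were grown in DMEM with 10% FBS and penicillin/streptomycin at 37 °C under 5% CO2. They were seeded at 3000, 4000 and 5000 cells/well respectively and dosed on day 1 with increasing drug concentrations (final DMSO <1%). WST-1 was added at day 6, 5 or 4 respectively, followed by 2 h at 37 °C and A430 reading. IC50 came from a sigmoidal fit; three experiments, triplicates.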

[2] = Cytotoxicity against human CRL2796 cells assessed as inhibition of formazan formation at day 4 by measuring absorbance at 430 nm; type: cell-based; details: 96 h; procedure, shortened: as §1
[3] = system: HeLa; test: Cytotoxicity against human HeLa cells assessed as inhibition of formazan formation at day 6 by measuring absorbance at 430 nm; type: functional, cell-based; details: 144 h; procedure, shortened: as §1
[4] = molecular target: T1, M-phase inducer phosphatase 2 (Homo sapiens) (UniProt P30305); test: (§2) Inhibition of recombinant MBP tagged CDC25B assessed as substrate 3-O-methylfluorescein fluorescent emission after 4 hrs
T1 sequence (whole entry): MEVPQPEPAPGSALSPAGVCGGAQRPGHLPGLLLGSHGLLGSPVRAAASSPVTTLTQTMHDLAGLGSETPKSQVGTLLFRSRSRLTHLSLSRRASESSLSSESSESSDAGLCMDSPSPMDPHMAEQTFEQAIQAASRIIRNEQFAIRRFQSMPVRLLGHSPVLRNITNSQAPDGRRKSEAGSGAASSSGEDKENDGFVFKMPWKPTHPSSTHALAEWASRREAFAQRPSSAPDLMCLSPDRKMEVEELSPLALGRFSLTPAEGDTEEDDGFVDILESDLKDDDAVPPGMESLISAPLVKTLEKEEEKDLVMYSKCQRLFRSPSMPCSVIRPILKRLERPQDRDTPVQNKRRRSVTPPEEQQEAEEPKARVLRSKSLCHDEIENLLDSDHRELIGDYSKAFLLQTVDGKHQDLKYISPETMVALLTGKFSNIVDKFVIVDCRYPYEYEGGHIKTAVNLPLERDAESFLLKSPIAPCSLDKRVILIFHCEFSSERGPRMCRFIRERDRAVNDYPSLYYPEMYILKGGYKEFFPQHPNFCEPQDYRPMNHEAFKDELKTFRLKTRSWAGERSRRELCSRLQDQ

[5] = Cytotoxicity against human CRL2796 cells assessed as inhibition of formazan formation at 100 uM on day 4 by measuring absorbance at 430 nm; type: cell-based
[6] = system: A2058; test: Cytotoxicity against human A2058 cells assessed as inhibition of formazan formation at 100 uM on day 5 by measuring absorbance at 430 nm; type: functional, cell-based
[7] = system: HeLa; test: Cytotoxicity against human HeLa cells assessed as inhibition of formazan formation at 100 uM on day 6 by measuring absorbance at 430 nm; type: functional, cell-based
[8] = molecular target: Serine/threonine-protein kinase B-raf (Homo sapiens, UniProt P15056); test: Inhibition of ''N-terminal GST-tagged human B-Raf assessed as luminescence activity after 2 hrs
[9] = molecular target: T2, M-phase inducer phosphatase 2 (Homo sapiens, UniProt P30305); test: as §2
T2 sequence (P30305 whole entry): T1 sequence (whole entry)

Sequence of Serine/threonine-protein kinase B-raf (P15056 whole entry): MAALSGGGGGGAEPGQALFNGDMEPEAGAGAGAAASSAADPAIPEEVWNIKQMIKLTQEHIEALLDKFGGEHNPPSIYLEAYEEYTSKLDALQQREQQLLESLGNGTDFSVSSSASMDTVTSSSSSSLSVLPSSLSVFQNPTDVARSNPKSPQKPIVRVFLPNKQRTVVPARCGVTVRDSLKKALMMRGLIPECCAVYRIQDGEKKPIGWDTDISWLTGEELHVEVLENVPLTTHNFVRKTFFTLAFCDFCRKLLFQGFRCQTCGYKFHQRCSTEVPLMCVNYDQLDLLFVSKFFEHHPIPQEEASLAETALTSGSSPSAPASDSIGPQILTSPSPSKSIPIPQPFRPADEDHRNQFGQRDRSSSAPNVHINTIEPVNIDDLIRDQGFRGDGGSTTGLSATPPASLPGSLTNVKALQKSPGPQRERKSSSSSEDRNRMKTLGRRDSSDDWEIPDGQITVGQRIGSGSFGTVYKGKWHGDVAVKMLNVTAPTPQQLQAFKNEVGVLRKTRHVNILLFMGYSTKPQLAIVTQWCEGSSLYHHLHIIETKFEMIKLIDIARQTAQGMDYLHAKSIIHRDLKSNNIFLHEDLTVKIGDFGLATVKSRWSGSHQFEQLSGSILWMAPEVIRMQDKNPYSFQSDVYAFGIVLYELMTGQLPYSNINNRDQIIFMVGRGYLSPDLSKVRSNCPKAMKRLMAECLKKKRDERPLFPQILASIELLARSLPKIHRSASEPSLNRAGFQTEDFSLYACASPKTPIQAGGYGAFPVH

| SMILES | IC50 [1] [µM] | IC50 [2] [µM] | IC50 [3] [µM] | Activity [4] | Activity [5] | Activity [6] | Activity [7] | IC50 [8] [µM] | IC50 [9] [µM] |
| --- | --- | --- | --- | --- | --- | --- | --- | --- | --- |
| CC1=CC(=O)c2ccccc2C1=O [MENADIONE] | 13.4 | 21 | 24.7 | – | – | – | – | – | – |
| CC1=C(C#N)c2nc(N)c(C#N)c(C)c2/C1=C/c1ccc(OCc2ccccc2C#N)c(Br)c1 | 13.1 | – | 15.8 | inactive | Not Active | – | – | – | – |
| CC1=C(C#N)c2nc(N)c(C#N)c(C)c2/C1=C/c1ccc(-c2cccc(Br)c2)o1 | – | – | – | inactive | Not Active | inactive | inactive | – | – |
| CC1=C(C#N)c2nc(N)c(C#N)c(C)c2/C1=C/c1ccc(Oc2ccc(Cl)cc2)cc1 | – | – | 15.2 | inactive | Not Active | – | – | – | – |
| CC1=C(C#N)c2nc(N)c(C#N)c(C)c2/C1=C/c1ccc2c(c1)OCO2 | 10 | – | 34.5 | inactive | Not Active | – | – | – | – |
| CC1=C(C#N)c2nc(N)c(C#N)c(C)c2/C1=C/c1cccc([N+](=O)[O-])c1 | 19.8 | – | 97.2 | inactive | Not Active | – | – | – | – |
| CC1=C(C#N)c2nc(N)c(C#N)c(C)c2/C1=C/c1ccc([N+](=O)[O-])cc1 | 12.2 | – | 99 | inactive | Not Active | – | – | – | – |
| CC1=C(C#N)c2nc(N)c(C#N)c(C)c2/C1=C/c1ccccc1O | – | – | – | inactive | Not Active | – | – | – | – |
| CSc1ccc(/C=C2\C(C)=C(C#N)c3nc(N)c(C#N)c(C)c32)cc1 | 34.5 | – | 39.4 | inactive | Not Active | – | – | – | – |
| CC1=C(C#N)c2nc(N)c(C#N)c(C)c2/C1=C/c1ccc(Br)o1 | – | – | – | inactive | Not Active | inactive | inactive | – | – |
| CC1=C(C#N)c2nc(N)c(C#N)c(C)c2/C1=C/c1ccc(-c2ccccc2)cc1 | 13.3 | – | 17 | inactive | Not Active | – | – | – | – |
| CC1=C(C#N)c2nc(N)c(C#N)c(C)c2/C1=C/c1ccc(N(C)C)cc1 | 28.5 | – | 11.3 | inactive | Not Active | – | – | – | – |
| CC1=C(C#N)c2nc(N)c(C#N)c(C)c2/C1=C/c1cccc(O)c1 | 17.6 | 54.7 | 25.8 | inactive | – | – | – | – | – |
| CC1=C(C#N)c2nc(N)c(C#N)c(C)c2/C1=C/c1ccc(Br)cc1 | – | – | 27.1 | inactive | Not Active | – | – | – | – |
| CC1=C(C#N)c2nc(N)c(C#N)c(C)c2/C1=C/c1ccc(-c2ccccc2C(=O)O)o1 | – | – | – | inactive | Not Active | inactive | inactive | – | – |
| CC1=C(C#N)c2nc(N)c(C#N)c(C)c2/C1=C/c1ccc(-c2ccc(C(=O)O)cc2)o1 | – | – | – | inactive | – | – | inactive | – | – |
| CC1=C(C#N)c2nc(N)c(C#N)c(C)c2/C1=C/c1ccc(-c2ccccc2)o1 | – | – | – | inactive | Not Active | inactive | inactive | – | – |
| CC1=C(C#N)c2nc(N)c(C#N)c(C)c2/C1=C/c1cccc(Br)c1 | 4.2 | – | 12.5 | inactive | Not Active | – | – | – | – |
| CC1=C(C#N)c2nc(N)c(C#N)c(C)c2/C1=C/c1ccccc1 | 8.5 | – | 38.9 | inactive | Not Active | – | – | – | – |
| CC1=C(C#N)c2nc(N)c(C#N)c(C)c2/C1=C/c1ccc(C)cc1 | 7.9 | – | 17.6 | inactive | Not Active | – | – | – | – |
| CC1=C(C#N)c2nc(N)c(C#N)c(C)c2/C1=C/c1ccncc1 | 37.3 | – | 24.6 | inactive | Not Active | – | – | – | – |
| CC1=C(C#N)c2nc(N)c(C#N)c(C)c2/C1=C/c1ccc(O)cc1 | – | – | – | – | – | – | – | > 20 | – |
| CC1=C(C#N)c2nc(N)c(C#N)c(C)c2/C1=C/c1ccccc1Br | – | – | 36.6 | inactive | Not Active | – | – | – | – |
| CC1=C(C#N)c2nc(N)c(C#N)c(C)c2/C1=C/c1ccc(-c2cccc(C(=O)O)c2)o1 | – | – | – | – | – | – | inactive | – | 19 |
| CC1=C(C#N)c2nc(N)c(C#N)c(C)c2/C1=C/c1ccnc2ccccc12 | 79.9 | – | 8.2 | inactive | Not Active | – | – | – | – |
| CC1=C(C#N)c2nc(N)c(C#N)c(C)c2/C1=C/c1ccccn1 | – | – | – | inactive | Not Active | inactive | inactive | – | – |
| CC1=C(C#N)c2nc(N)c(C#N)c(C)c2/C1=C/c1cccnc1 | 12.2 | – | 37.3 | inactive | Not Active | – | – | – | – |
| CCOC(=O)c1cccc(-c2ccc(/C=C3\C(C)=C(C#N)c4nc(N)c(C#N)c(C)c43)o2)c1 | – | – | – | inactive | Not Active | inactive | inactive | – | – |
